Experiment [1] deals with L1210. Briefly: Tested for post inoculation lifespan in L1210-inoculated mice at dose 288 mg/kg administered intraperitoneally. The class given is functional, Mus musculus. The conditions noted are these: route intraperitoneal. A digest of the protocol:
(§1)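 Female BDF1 mice (~18 g) were inoculated ip on day 0 with 1 × 10⁶ L1210 cells and treated once ip 24 h later with drug in water (0.01 mL/g); saline controls. Groups had six mice. %T/C = mean life span treated / mean life span control × 100, with T/C ≥ 125 taken as significant. Deaths were assigned to leukemia or drug toxicity by timing and necropsy.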

The subject of experiment [2] is L1210. Briefly: Tested for percent of L1210 cells killed by dose 288 mg/kg administered intraperitoneally. The class given is functional, Mus musculus. The conditions noted are these: route intraperitoneal. In a few lines: (§2)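 Female BDF1 mice (~18 g) were inoculated ip on day 0 with 1 × 10⁶ murine L1210 leukemia cells. They got a single ip bolus 24 h later of drug freshly dissolved in water, at 0.01 mL/g body weight. Controls received saline. The percentage of cells killed was estimated from residual leukemia body burden, using inoculum-response data relating inoculum size to postinoculation life span.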

For experiment [3], the system named is L1210. Kind of experiment: Tested for percent of L1210 cells killed by dose 173 mg/kg administered intraperitoneally. In kind it is functional, Mus musculus. The conditions noted are these: route intraperitoneal. A digest of the protocol: as §2
Experiment [4] relates to L1210. Briefly: Tested for post inoculation lifespan in L1210-inoculated mice at dose 173 mg/kg administered intraperitoneally. The class given is functional, Mus musculus. The conditions noted are these: route intraperitoneal. In a few lines:
as §1

Experiment [5] relates to L1210. Kind of experiment: Tested for post inoculation lifespan in L1210-inoculated mice at dose 62 mg/kg administered intraperitoneally. The class given is functional, Mus musculus. The conditions noted are these: route intraperitoneal. In a few lines:
as §1

In experiment [6] the test system is L1210. Kind of experiment: Tested for percent of L1210 cells killed by dose 62 mg/kg administered intraperitoneally. In kind it is functional, Mus musculus. The conditions noted are these: route intraperitoneal. A digest of the protocol:
as §2

Experiment [7] deals with L1210. Briefly: Tested for post inoculation lifespan in L1210-inoculated mice at dose 104 mg/kg administered intraperitoneally. The conditions noted are these: route intraperitoneal. The class given is functional, Mus musculus. In a few lines: as §1
Experiment [8] has as its system L1210. Kind of experiment: Tested for percent of L1210 cells killed by dose 104 mg/kg administered intraperitoneally. In kind it is functional, Mus musculus. The conditions noted are these: route intraperitoneal. A digest of the protocol:
as §2

The test system of experiment [9] is L1210. Briefly: Tested for post inoculation lifespan in L1210-inoculated mice at dose 480 mg/kg administered intraperitoneally. In kind it is functional, Mus musculus. The conditions noted are these: route intraperitoneal. A digest of the protocol:
as §1

In experiment [10] the test system is L1210. Kind of experiment: Tested for percent of L1210 cells killed by dose 480 mg/kg administered intraperitoneally. The class given is functional, Mus musculus. The conditions noted are these: route intraperitoneal. A digest of the protocol: as §2
In experiment [11] the test system is L1210. Kind of experiment: Tested for percent of L1210 cells killed by dose 173 mg/kg administered intraperitoneally. The conditions noted are these: Mus musculus, route intraperitoneal.
The test system of experiment [12] is L1210. Briefly: Tested for post inoculation lifespan in L1210-inoculated mice at dose 800 mg/kg administered intraperitoneally. In kind it is functional, Mus musculus. The conditions noted are these: route intraperitoneal. In a few lines: as §1
The test system of experiment [13] is L1210. Briefly: Tested for percent of L1210 cells killed by dose 800 mg/kg administered intraperitoneally. In kind it is functional, Mus musculus. The conditions noted are these: route intraperitoneal. In a few lines: as §2
Experiment [14] has as its system L1210. Briefly: Tested for post inoculation lifespan in L1210-inoculated mice at dose 37 mg/kg administered intraperitoneally. In kind it is functional, Mus musculus. The conditions noted are these: route intraperitoneal. A digest of the protocol: as §1
In experiment [15] the test system is L1210. Briefly: Tested for percent of L1210 cells killed by dose 37 mg/kg administered intraperitoneally. The class given is functional, Mus musculus. The conditions noted are these: route intraperitoneal. In a few lines: as §2

As usually defined, the T/C is the ratio of treated to control.

The compound `NS(=O)(=O)c1ncnc2c1ccn2[C@H]1C[C@H](O)[C@@H](CO)O1` gave a T/C in the experiment on L1210 [1] of 113%. In the experiment with L1210 [2], this compound came in with a Cells killed of 67.94%.

Regarding `Nc1nc([S+](N)[O-])c2ccn([C@@H]3C[C@@H](O)[C@H](CO)O3)c2n1` (stereo partly drawn), in the experiment on L1210 [3], the Cells killed is listed as 0%. Moreover, the T/C with L1210 [4] is given as 100%.

In the experiment on L1210 [5], `OC[C@H]1O[C@@H](n2ccc3c(S)ncnc32)C[C@@H]1O` registered a T/C of 96%. Besides, the Cells killed in the experiment on L1210 [6] came to 0%.

The compound `NSc1ncnc2c1ccn2[C@H]1C[C@H](O)[C@@H](CO)O1` returned a T/C with L1210 [7] of 101%. The compound further showed a Cells killed in the experiment on L1210 [8] of 2%.

In turn, `N[S+]([O-])c1ncnc2c1ccn2[C@@H]1C[C@@H](O)[C@H](CO)O1` (stereo partly drawn) returned a T/C with L1210 [9] of 112%. Also, the Cells killed with L1210 [10] was 60.59%.

In turn, `NSc1nc(N)nc2c1ccn2[C@H]1C[C@H](O)[C@@H](CO)O1` showed a Cells killed with L1210 [11] of 46.64%. The compound further gave a T/C in the experiment on L1210 [4] of 112%.

With `Nc1nc(S)c2ccn([C@H]3C[C@H](O)[C@@H](CO)O3)c2n1`, the T/C in the experiment on L1210 [7] is recorded as 105%. In the experiment on L1210 [8], this compound returned a Cells killed of 35.63%.

In turn, `Nc1cc2c(ncn2C2O[C@H](CO)[C@@H](O)[C@H]2O)c(S)n1` (stereo partly drawn) came in with a T/C with L1210 [7] of 93%. The compound also displayed a Cells killed in the experiment on L1210 [8] of 0%.

`Nc1nc([S+](N)[O-])c2ccn(C3O[C@H](CO)[C@@H](O)[C@H]3O)c2n1` (stereo partly drawn): the T/C in the experiment on L1210 [1] was 115%. The Cells killed in the experiment with L1210 [2] was 76.93%.

`Nc1cc2c(ncn2C2O[C@H](CO)[C@@H](O)[C@H]2O)c([S+](N)[O-])n1` (stereo partly drawn) returned a T/C in the experiment on L1210 [12] of 102%. The compound further showed a Cells killed in the experiment with L1210 [13] of 16.32%.

The compound `NSc1nc(N)cc2c1ncn2C1O[C@H](CO)[C@@H](O)[C@H]1O` (stereo partly drawn) showed a T/C with L1210 [5] of 103%. For the same compound, the Cells killed with L1210 [6] is given as 21.86%.

With `Nc1nc(S(N)(=O)=O)c2ccn(C3O[C@H](CO)[C@@H](O)[C@H]3O)c2n1` (stereo partly drawn), in the experiment with L1210 [9], the T/C amounted to 100%. In the experiment on L1210 [10], this compound showed a Cells killed of 0%.

In the experiment with L1210 [14], `Nc1nc(S)c2ccn(C3O[C@H](CO)[C@@H](O)[C@H]3O)c2n1` (stereo partly drawn) gave a T/C of 90%. The compound further had a Cells killed in the experiment with L1210 [15] of 0%.

Turning to `NSc1nc(N)nc2c1ccn2C1O[C@H](CO)[C@@H](O)[C@H]1O` (stereo partly drawn), the T/C in the experiment with L1210 [7] was 111%. Besides, the Cells killed in the experiment on L1210 [8] came to 66.6%.

These data come from ChEMBL document CHEMBL1124746, “Synthesis and antitumor evaluation in mice of certain 7-deazapurine (pyrrolo[2,3-d]pyrimidine) and 3-deazapurine (imidazo[4,5-c]pyridine) nucleosides structurally related to sulfenosine, sulfinosine, and sulfonosine” (1990).
